Test results as given in ChEMBL document CHEMBL5046273, “Development of a Novel, Small-Molecule Brain-Penetrant Histone Deacetylase Inhibitor That Enhances Spatial Memory Formation in Mice” (J Med Chem, 2022).
Active and inactive are the calls of the source. No cut-off for these calls is given here.

Assays:
[1] = Toxicity in ip dosed BALB/c mouse assessed as maximum tolerated dose measured after 2 weeks; assay type: organism-based; conditions: in vivo, 336 h
Method in brief: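 Healthy BALB/c mice, compound in 20% DMSO/saline, single i.p. dose. One mouse each at 200, 100 and 50 mg/kg, then 25, 12.5 and 6.25 mg/kg if needed, repeated until a tolerated dose was found. Last test repeated once. Mice weighed daily for 8 days; euthanized at >20% weight loss or overt toxicity. Morbidity/mortality followed over 2 weeks; triplicate experiments.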

[2] = Tmax in Swiss Webster mouse blood at 40 mg/kg, ip by LC-MS/MS analysis; assay type: ADME, organism-based
Method in brief: (§1)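 Single i.p. dose of 40 mg/kg in Swiss Webster mice; blood, brain and liver taken at several time points. Tissues homogenized in acetonitrile, centrifuged, spin-filtered, dried and reconstituted, with 4,5-diphenylimidazole as instrument standard. Quantified by LC–MS/MS on a C18 column with a formic acid/MeCN gradient. Mean ± SD (n = 4), fitted to a two-compartment PK model.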

[3] = Cmax in Swiss Webster mouse liver at 40 mg/kg, ip by LC-MS/MS analysis; assay type: ADME, organism-based; parameters: route intraperitoneal, dose 40 mg/kg; method in brief: as §1
[4] = Drug uptake in BALB/c mouse liver at 40 mg/kg, ip measured upto 60 mins by mass spectroscopy analysis; assay type: ADME, organism-based; conditions: in vivo, 1 h
Method in brief: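 BALB/c mice received 40 mg/kg i.p. Retro-orbital blood was collected under isoflurane, then liver and whole brain after CO2 euthanasia, at 10, 30 and 60 min. Acetonitrile extracts were spin-filtered with 4,5-diphenylimidazole as instrument standard and analysed by LC–MS/MS.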

[5] = Elimination rate in Swiss Webster mouse brain at 40 mg/kg, ip by LC-MS/MS analysis; assay type: ADME, organism-based; method in brief: as §1
[6] = AUC in Swiss Webster mouse brain at 40 mg/kg, ip by LC-MS/MS analysis; assay type: ADME, organism-based; parameters: dose 40 mg/kg; conditions: in vivo; method in brief: as §1
[7] = Half life in Swiss Webster mouse blood at 40 mg/kg, ip by LC-MS/MS analysis; assay type: ADME, organism-based; conditions: in vivo; method in brief: as §1
Mus musculus [8] = assay: Cognitive enhancing effect in C57BL/6 mouse assessed as enhanced spatial memory at 20 to 40 mg/kg, ip measured after 24 hrs; assay type: functional, organism-based; conditions: dose 20-40 mg/kg
Method in brief: (§2)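 Male C57BL/6 mice trained to 30 s of total exploration of two identical objects (20 min maximum). Immediately afterwards they received one i.p. injection at 5 mL/kg in 100% DMSO (20, 30 or 40 mg/kg); vehicle DMSO, NaBu 600 mg/kg in saline. Object placement (moved object) tested at 24 h and object recognition (novel object) at 48 h. Time with that object compared to chance (15 s) by one-sample t-test.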

[9] = molecular target: T1, Histone deacetylase (Homo sapiens) (UniProt Q13547+O15379+Q9UBN7+Q92769+Q9UQL6+Q8WUI4+Q9BY41+Q96DB2+P56524+Q9UKV0+Q969S8); assay: Inhibition of HDAC in human DU-145 cells assessed as increase in histone H3 acetylation at 50 to 100 uM after 24 hrs by immunofluorescence microscopy; assay type: cell-based; conditions: dose 50-100 µM
Method in brief: (§3)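 Cells were fixed in 4% PFA and permeabilized in TBS-T/BSA. Staining used anti-acetyl-H3 (Lys9/Lys14) at 1:2000, an AlexaFluor 488 secondary and DAPI. At least five random fields were imaged by fluorescence microscopy; three independent experiments.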

DU-145 [10] = assay: Cytotoxicity against human DU-145 cells assessed as reduction in cell viability incubated for 48 hrs by MTT assay; assay type: functional
Method in brief: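 DU145 cells grown in DMEM with 10% FBS, penicillin/streptomycin and L-glutamine at 37 °C and 5% CO2. Cells seeded at 14 000/well and allowed to adhere 24 h. Compounds diluted from 10 mM DMSO stocks into medium (final 25–100 μM), DMSO vehicle, triplicate wells, 48 h. MTT 250 μg/mL for 4 h, dissolved in DMSO, A570 (ref 690). Normalized to DMSO; three independent experiments.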

[11] = molecular target: T1, Histone deacetylase (Homo sapiens); assay: Inhibition of HDAC in human DU-145 cells assessed as increase in histone H3 acetylation after 24 hrs by immunofluorescence microscopy; assay type: cell-based; method in brief: as §3
Mus musculus [12] = assay: Cognitive enhancing effect in C57BL/6 mouse assessed as enhanced object recognition memory consolidation at 20 to 40 mg/kg, ip measured after 48 hrs; assay type: functional, organism-based; conditions: dose 20-40 mg/kg; method in brief: as §2
Histone deacetylase 2 = Histone deacetylase 2 (Homo sapiens, UniProt Q92769); assay: Inhibition of HDAC2 in human DU-145 cells assessed as increase in histone H3 acetylation after 24 hrs by immunofluorescence microscopy; assay type: cell-based
Sequence of Histone deacetylase 2 (Q92769 whole entry): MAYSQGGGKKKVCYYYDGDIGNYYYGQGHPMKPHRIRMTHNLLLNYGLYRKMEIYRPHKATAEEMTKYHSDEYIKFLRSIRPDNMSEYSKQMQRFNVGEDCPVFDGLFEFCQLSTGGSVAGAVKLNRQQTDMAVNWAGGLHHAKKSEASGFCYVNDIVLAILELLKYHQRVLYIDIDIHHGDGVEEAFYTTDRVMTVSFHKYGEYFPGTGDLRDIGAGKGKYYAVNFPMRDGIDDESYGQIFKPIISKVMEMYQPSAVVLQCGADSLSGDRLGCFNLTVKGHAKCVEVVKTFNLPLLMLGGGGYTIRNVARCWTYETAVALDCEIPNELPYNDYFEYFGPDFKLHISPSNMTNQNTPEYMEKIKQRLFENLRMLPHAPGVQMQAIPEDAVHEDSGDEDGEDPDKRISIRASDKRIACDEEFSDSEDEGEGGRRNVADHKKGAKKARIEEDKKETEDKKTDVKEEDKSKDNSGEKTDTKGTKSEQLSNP

[13] = Half life in Swiss Webster mouse liver at 40 mg/kg, ip by LC-MS/MS analysis; assay type: ADME, organism-based; conditions: in vivo; method in brief: as §1
Histone deacetylase 8 = molecular target: T2, Histone deacetylase 8 (Homo sapiens, UniProt Q9BY41); assay: Inhibition of HDAC8 in human DU-145 cells assessed as increase in histone H3 acetylation after 24 hrs by immunofluorescence microscopy; assay type: cell-based
T2 sequence (Q9BY41 whole entry): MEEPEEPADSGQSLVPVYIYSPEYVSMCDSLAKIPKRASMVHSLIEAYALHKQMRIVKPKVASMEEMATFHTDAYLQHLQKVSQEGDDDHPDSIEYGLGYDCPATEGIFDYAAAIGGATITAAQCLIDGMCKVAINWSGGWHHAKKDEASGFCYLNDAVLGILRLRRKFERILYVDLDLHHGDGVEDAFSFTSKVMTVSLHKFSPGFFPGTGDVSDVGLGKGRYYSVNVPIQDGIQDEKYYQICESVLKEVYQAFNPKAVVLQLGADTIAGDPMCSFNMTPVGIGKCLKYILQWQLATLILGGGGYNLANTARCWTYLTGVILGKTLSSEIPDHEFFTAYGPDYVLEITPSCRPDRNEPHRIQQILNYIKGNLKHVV

DU-145 [14] = assay: Cytotoxicity against human DU-145 cells assessed as reduction in cell viability at 50 uM incubated for 48 hrs by MTT assay; assay type: functional
Method in brief: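 DU145 cells in DMEM with 10% FBS were seeded at 14 000 cells/well and allowed to adhere for 24 h. Test agents were diluted from 10 mM DMSO stocks (100, 50, 25 µM; 10, 5, 1.25 nM) and applied in triplicate for 48 h at 37 °C, 5% CO2, with DMSO as vehicle. Read-out was 250 µg/mL MTT for 4 h, DMSO solubilization, and A570 with 690 nm reference. Values normalized to DMSO.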

[15] = AUC in Swiss Webster mouse blood at 40 mg/kg, ip by LC-MS/MS analysis; assay type: ADME, organism-based; parameters: dose 40 mg/kg; method in brief: as §1

CC(C)(C)OC(=O)CC(O)/C=C/CCSSCC/C=C/C(O)CC(=O)OC(C)(C)C (stereo not drawn)
MTD [1]: > 200 mg/kg
Tmax [2]: 10 min
Cmax [3]: 530 ng/g
Drug uptake [4]: Active
k el [5]: 0.000867 s⁻¹
AUC [6]: 2019 ng·min/g
t1/2 [7]: 45.4 min
Activity (Mus musculus [8]): Active
inhibition [9]: Active
Activity (DU-145 [10]): Dose-Dependent Effect
CC50 (DU-145 [10]; read-out: LD50 (the source's name)): 39 µM
inhibition [11]: Dose-Dependent Effect
Activity (Mus musculus [12]): inactive
IC50 (Histone deacetylase 2): 10 µM
t1/2 [13]: 41 min
IC50 (Histone deacetylase 8): 11 µM
inhibition at 50 µM (DU-145 [14]): 50%
AUC [15]: 88.1 ng·h/mL
